STAT3 act-1: increases IL-6 driven STAT3 reporter signal. activation (% of control), % at 5.6 µM. AID 871. U3A cells, IL-6 STAT3-luciferase reporter, luminescence; 100% = signal with IL-6 EC80 alone. 0.91% of 190,000 active;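 active = activation above the screen-wide mean of compound activation plus 3 SD, cut at about 130% in these data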;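 note: 0% = background luminescence of wells with medium and substrate only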
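Detection: reporter luminescence signal / Assay system: STAT1-lacking human U3A cells, STAT3 luciferase reporter / Incubation: compound pre-incubation 1 h before IL-6, then 6 h stimulation at 37 °C / Control set: IL-6-only high control / Read-out: % activation relative to IL-6 control / Probe or stimulus: Interleukin-6, 33 ng/mL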
APP 5'UTR act: APP 5'UTR luciferase reporter activation | activation, % at 2 µM | AID 1276 | SH-SY5Y APP 5'UTR luciferase reporter, luminescence; zero percent = DMSO vehicle wells | 1% of 190,000 active;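 active = activation above a set limit, based on mean plus 3 SD of controls, cut at about 140% in these data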
STAT1 blocker: STAT1 signaling inhibition | NIH 3T3 STAT1-luciferase reporter, IFN-gamma, luminescence | 0.35% of 200,000 active | inhibition, % at 5.5 µM;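 active = inhibition above a set limit, the mean inhibition across all tested compounds plus 3 SD, cut at about 34% in these data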;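 note: 0% = IFN-gamma with DMSO and 100% = IFN-gamma with 300 µM nifuroxazide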
STAT1 act-1: activators of IFN-gamma induced STAT1 signaling; NIH 3T3 STAT1-luciferase reporter, luminescence; 100% = IFN-gamma alone, no compound; activation (% of control), % at 5.5 µM; 2.6% of 200,000 active;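 active = activation above the screen-wide mean activation plus 3 SD, cut at about 130% in these data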;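 note: raw ratio to IFN-gamma control signal so 100% means no change and 0% no light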
STAT3 inh: STAT3 signaling inhibition | U3A cells, IL-6 STAT3-luciferase reporter, luminescence; host cell line lacks STAT1 | inhibition, % at 5.5 µM | 0.89% of 190,000 active;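 active = inhibition above the mean inhibition across all screened compounds plus 3 SD, cut at about 44% in these data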;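 note: 0% = DMSO only wells and 100% = 100 µM nifuroxazide control wells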
NF-kB expr up: raises NF-kB expression in human neuronal cells; NF-kB reporter expression; active compounds read high; 1.6% of 190,000 active; fold change at 12.5 µM; in the data active = fold change above about 3.3
STAT3 act-2: STAT3 activation, confirmation assay | 64% of 1,200 active | shares compounds with STAT3 act-1 | U3A STAT3-luciferase reporter, IL-6 potentiation, luminescence; U3A cells lack STAT1; 100 means same as IL-6 alone | potentiation (% of control), % at 5.7 µM;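 active = percent activation of the STAT3 luciferase reporter above a set limit taken from the earlier primary screen, cut at about 130% in these data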;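 note: 0% = background signal of medium plus substrate and 100% = median of IL-6 with DMSO wells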
NFkB act 2: NF-kappaB activation in STAT3 activator counter-screen; shares compounds with STAT3 act-1; human cells, NF-kappaB reporter activation; activation (% of control), % at 5.7 µM; 11% of 1,200 active; AID 1309; in the data active = activation above about 120%;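 note: reporter induced by TNF-alpha stimulation; 100% = median of stimulated DMSO wells and 0% = no signal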
STAT1 act-2: activates STAT1, counter-screen to STAT3 activators | shares compounds with STAT3 act-1 | NIH 3T3 STAT1-luciferase reporter, IFN-gamma, luminescence | activation (% of control), % at 5.7 µM | 13% of 1,200 active | AID 1318;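 active = activation above the solvent-only control well mean plus 3 SD, set per screening run, cut at about 120% in these data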;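 note: 100% = IFN-gamma with DMSO median signal so 100% means no change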
Active calls of the source: *; / = not tested or not shown. Shown are actives, neighbours in structure and some others; about 4.9% of the full set was active somewhere.

SMILES	STAT3 act-1	APP 5'UTR act	STAT1 blocker	STAT1 act-1	STAT3 inh	NF-kB expr up	STAT3 act-2	NFkB act 2	STAT1 act-2
Cc1cc(-c2ccc(Br)s2)nc(-n2cccc2)n1	136*	12	2	95	-38	1.3	130	99	86
Cc1ccc(-c2nc3ccccc3n3nnnc23)cc1	174*	82	-5	101	-84	2	185*	131*	148*
Cn1c(Sc2ccccc2Cl)c(C=O)c2ccccc21	93	-3	0	100	19	1.1	/	/	/
N/C(=N\OC(=O)c1cc(Br)ccc1Cl)c1cccnc1	138*	36	-20	115	-40	2	132	113	113
Cc1ccc(C(=O)Nc2nccs2)cc1	144*	91	-6	106	-54	3.5*	165*	118	128*
COc1ccc(C(=O)NN(C)c2nc(C(F)(F)F)nc3ccccc23)cc1	156*	-95	-5	102	-62	3	131	165*	101
COc1ccccc1-c1nnc(SCC(=O)N2CCOCC2)o1	151*	25	-26	124	-60	1.6	159*	106	106
Oc1cccc(C2c3[nH]c4ccccc4c3CCN2Cc2ccc3c(c2)CCO3)c1 (centres undefined)	141*	2	12	87	-44	0.9	142*	104	94
O=C(c1cc(COc2ccc3ncccc3c2)on1)N1CCC(O)CC1	83	4	12	88	23	1.5	/	/	/
CCOC(=O)c1[nH]c2ccccc2c1NC(=S)Nc1ccccc1C	152*	-14	10	91	-60	1.7	155*	104	89
COC(=O)c1ccc(CC(=O)c2ccc(O)cc2O)o1	95	3	21	80	8	0.81	/	/	/
O=C(c1cccnc1)N1CCc2ccccc21	159*	8	-1	101	-66	0.92	140*	102	95
Cc1c(/C=N\NC(=O)C2COc3ccccc3O2)c2ccccc2n1C (centres undefined)	139*	-91	6	95	-53	3.2	98	111	107
Cc1nn(-c2ccccc2)c2sc(C(=O)N3CCOCC3)cc12	177*	73	-23	121	-86	2	189*	129*	135*
O=C(OC(C(=O)NCC1CCCO1)c1ccc(F)cc1)c1cccs1 (centres undefined)	99	-8	3	98	4	0.9	/	/	/
CCn1cc(CNCc2cn(C)nc2-c2ccc(C3CCCCC3)cc2)cn1	102	-12	-9	108	9	0.67	/	/	/
O=C1NC2=C(CCc3ccccc32)C(c2ccccc2)N1 (centres undefined)	148*	15	1	99	-50	1.2	101	100	98
CCCc1cc2c(cc1NC(=O)c1ccco1)OCO2	100	13	-1	98	5	1.1	/	/	/
CC1CCc2cc(F)ccc2N1C(=O)CCl (centres undefined)	102	4	24	77	10	1.1	/	/	/
CN(C)S(=O)(=O)c1ccc(C(=O)Oc2cc(=O)[nH]c3ccccc23)cc1	154*	-10	-4	103	-61	1	124	100	98
O=C(Nc1cc([N+](=O)[O-])ccc1Cl)c1ccc2c(c1)OCO2	112	7	-3	102	-9	1.1	/	/	/
O=C(O)c1ccc(CSc2nc3ccccc3o2)cc1	104	1	-5	105	-2	1.3	/	/	/
Cc1ccc(CNS(=O)(=O)c2cccc3nsnc23)cc1	94	37	2	99	8	1.2	/	/	/
COc1ccc(C(=O)CNc2ccc3ccccc3c2)cc1	142*	18	-24	121	-44	1.1	131	112	112
COc1ccccc1-c1nnc(SCC(=O)O)n1C	164*	10	0	100	-66	1.2	153*	109	106
SMILES	STAT3 act-1	APP 5'UTR act	STAT1 blocker	STAT1 act-1	STAT3 inh	NF-kB expr up	STAT3 act-2	NFkB act 2	STAT1 act-2
CCC(C)(C)n1nnnc1CN1CCc2ccccc21	145*	-3	-4	100	-53	1.2	126	105	103
CCCNC(=O)CSCc1nc(-c2ccc(SC)cc2)oc1C	95	8	13	87	17	1.1	/	/	/
COc1ccc(C)cc1-n1nnnc1SCc1nc2ccccc2s1	147*	73	-19	118	-47	0.69	144*	119	128*
COc1ccc(-n2c(C)cc(C(=O)CSc3ccc(NC(C)=O)cc3)c2C)cc1	102	7	-7	106	-1	1.3	/	/	/
CCN(CC)C(=O)N1CCc2ccccc21	146*	-1	4	96	-40	1.2	151*	105	101
COc1ccc(C(=O)Nc2ccccc2C(=O)NC(Cc2c[nH]c3ccccc23)C(=O)O)cc1 (centres undefined)	138*	1	8	92	-44	1.1	123	100	94
CC(=O)n1cc(C(C[N+](=O)[O-])SCCN)c2ccccc21 (centres undefined)	141*	4	2	98	-47	1.1	138*	113	98
Cc1ccc(C(=O)c2cc([N+](=O)[O-])ccc2N2CCOCC2)cc1	95	-93	3	97	5	2.1	/	/	/
Cc1ccc(-n2c(Cl)c(Cl)nc(Cl)c2=O)cc1	110	-97	-17	115	-7	0.35	/	/	/
Cc1cc(NC(=O)CN2CCOCC2)n(-c2nc3ccccc3s2)n1	165*	-2	1	99	-77	0.59	146*	102	99
CC(C)(C)NC(=O)C1CCCN(S(=O)(=O)c2cccc3cccnc23)C1 (centres undefined)	98	/	0	100	11	0.91	/	/	/
Cn1/c(=N/N=C/c2ccc(Cl)c([N+](=O)[O-])c2)sc2ccccc21	156*	9	4	96	-57	1.4	148*	108	113
CCCc1cc(=O)n2[nH]c(NCc3ccc(OC)cc3)nc2n1	105	1	9	91	0	1.2	/	/	/
O=C(Cc1ccccc1)Nc1cccc(C(=O)O)c1O	104	6	-4	104	2	1	/	/	/
CCC(CO)NCc1ccccc1OC(C)C (centres undefined)	107	-13	1	97	-4	1	/	/	/
